KCNK9 inh – blocks the human KCNK9 two-pore domain potassium channel; HEK293 KCNK9, FluxOR thallium flux fluorescence; hits give low values; B-score at 10 µM; actives 1.2% (n = 310,000);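 active = ratio B-score over 3 SD below the library mean, with starting fluorescence within 5 SD of its mean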;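 note: negative B-score means less thallium flux so channel inhibition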
Target sequence (Q9NPC2 whole entry, looked up, the tested form may be a part): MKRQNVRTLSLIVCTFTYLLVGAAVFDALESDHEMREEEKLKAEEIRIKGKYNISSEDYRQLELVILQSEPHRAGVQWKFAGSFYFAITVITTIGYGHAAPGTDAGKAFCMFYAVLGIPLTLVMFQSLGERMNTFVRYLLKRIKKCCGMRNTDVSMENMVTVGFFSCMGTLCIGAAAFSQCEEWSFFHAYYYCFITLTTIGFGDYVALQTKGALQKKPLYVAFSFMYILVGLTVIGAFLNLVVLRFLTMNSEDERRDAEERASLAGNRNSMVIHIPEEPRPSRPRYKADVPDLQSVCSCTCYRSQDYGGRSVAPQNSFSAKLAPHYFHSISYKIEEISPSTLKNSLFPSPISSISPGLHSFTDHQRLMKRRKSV
Cl transport mod – KCC2 (human) Cl- transport modulation; KCC2 cells, thallium flux FluoZin-2 fluorescence; Q9H2X9; actives 2.2% (n = 190,000); AID 1456; B-score of Tl+ flux slope (higher = more flux/activation; lower = inhibition) at 10 µM;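 active = thallium flux slope and its plate-corrected score both differing from the plate sample mean at a set confidence after two filtering rounds, in either direction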;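 note: slope of fluorescence scaled to starting intensity during 10 to 20 s after thallium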
KCNK3 block – human KCNK3 channel inhibition, primary screen; O14649; CHO-KCNK3 thallium flux, FluxOR fluorescence; hits give low values; B-score at 10 µM; actives 0.84% (n = 340,000); AID 602410;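 active = B-score under library mean minus 4 SD, starting fluorescence ratio at most library mean plus 5 SD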;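 note: more negative B-score means stronger inhibition of thallium flux through KCNK3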
Target sequence (O14649 whole entry, looked up): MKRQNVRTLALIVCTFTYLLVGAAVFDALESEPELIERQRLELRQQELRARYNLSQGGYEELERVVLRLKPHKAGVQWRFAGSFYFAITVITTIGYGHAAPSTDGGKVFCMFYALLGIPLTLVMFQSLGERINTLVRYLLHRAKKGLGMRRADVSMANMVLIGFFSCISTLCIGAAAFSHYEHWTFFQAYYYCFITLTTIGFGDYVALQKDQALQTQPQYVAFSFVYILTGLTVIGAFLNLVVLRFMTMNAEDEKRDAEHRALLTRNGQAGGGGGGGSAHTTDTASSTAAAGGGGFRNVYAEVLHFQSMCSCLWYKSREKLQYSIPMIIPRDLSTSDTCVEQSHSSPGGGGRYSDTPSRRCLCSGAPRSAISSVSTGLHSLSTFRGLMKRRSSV
hERG protect – hERG (human) protection from proarrhythmic block; CHO-hERG, FluxOR thallium flux, dofetilide IC70 present; actives 0.51% (n = 310,000); activation (rescue from dofetilide block), less the hit threshold, % at 10 µM; AID 1511;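 active = activation above the mean of controls blocked by dofetilide plus 5 SD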;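 note: thallium influx through hERG after potassium depolarization seen as dye fluorescence rise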
KCNQ1 block – blocks the human KCNQ1 potassium channel; CHO-K1 KCNQ1, FluxOR thallium flux fluorescence; hits give high values; actives 1.3% (n = 310,000); B-score at 10 µM; P51787;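 active = compounds whose thallium flux B-score, printed positive for inhibition, exceeds three library SD while starting fluorescence stays within three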;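 note: channel opened by potassium depolarization with thallium stimulus after 20 min compound exposure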
KCNQ1 pot – potentiates or activates the human KCNQ1 potassium channel. P51787. actives 0.35% (n = 310,000). AID 2648. B-score at 10 µM. CHO-K1 KCNQ1, thallium flux FluxOR fluorescence; hits give high values;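 active = fluorescence ratio B-score, a plate-corrected score, at least three library SD, with initial intensity B-score within 5 SD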
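assay system = KCNQ1-transfected CHO-K1 cells | medium = assay buffer with matched DMSO | probe or stimulus = depolarizing K+/Tl+ stimulus, K2SO4 and Tl2SO4 each 12.5 mM in 5x stock | dosing = single dose | incubation = dye 90 min, compound 20 min, room temperature | detection = kinetic FluxOR fluorescence, 10 s baseline plus 110 s post-stimulus | evaluation = ratio B score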
KCC2 sec1 – confirmation of human KCC2 transport modulators. shares compounds with Cl transport mod. HEK293-KCC2, thallium flux, FluoZin2 fluorescence; hits give high values. normalised thallium flux (F/F0 slope) at 10 µM. actives 15% (n = 3,700). AID 1713;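 active = thallium flux slope above the same plate's solvent-only control mean plus 3 SD; inconclusive = the two replicate wells disagree; inactive = no significant difference from solvent-only control wells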
KCC2 bumet counter – thallium flux persisting under bumetanide in KCC2 cells, counter-screen secondary assay | AID 1714 | HEK293-KCC2 + bumetanide/ouabain, thallium flux FluoZin2; hits give high values | normalized thallium flux at 10 µM | actives 49% (n = 3,700) | shares compounds with Cl transport mod;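 active = thallium entry rate above the same plate's blocked-transporter control wells by more than 3 SD; inconclusive = the two repeat wells disagree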;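 note: raw slope of fluorescence over initial fluorescence between 10 and 20 s after thallium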
KCC2 sec2 – KCC2 (human) modulation, second secondary assay; shares compounds with Cl transport mod; HEK293-KCC2, thallium flux FluoZin2 fluorescence; actives lie on both sides; F/F0 rise rate, 10–20 s post-thallium; normalized thallium flux at 10 µM; actives 23% (n = 3,700); AID 1715;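 active = thallium flux slope more than 3 SD above or below the plate's solvent-only control mean, mostly below; inconclusive = the two repeat wells disagreed; inactive = no significant shift from solvent-only controls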;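 note: raw slope with 0.1% DMSO as baseline and bumetanide as block control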
HEK counter1 – acts in parental HEK cells, KCC2 counter-screen; shares compounds with Cl transport mod; HEK293 parental cells, thallium flux FluoZin2, ouabain; baseline-ratio fluorescence slope, 10–20 s after thallium; thallium flux rate (normalised fluorescence) at 10 µM; actives 46% (n = 3,700); AID 1716;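 active = thallium flux rate significantly above the same plate's solvent-only control wells, beyond their mean plus 3 SD; inconclusive = the two replicate wells gave conflicting results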
KCC2 retest ouab – KCC2 (human) modulation, ouabain retest; shares compounds with Cl transport mod; HEK293-KCC2, thallium flux FluoZin2 fluorescence; bidirectional: low = inhibitor, high = activator; raw Tl+ flux slope (below DMSO = inhibition, above = activation) at 10 µM; actives 48% (n = 3,700);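 active = thallium flux slope beyond 3 SD from same-plate DMSO control mean in most replicates, usually higher, sometimes lower; inconclusive = repeat tests gave conflicting results; inactive = no significant difference from controls in most replicates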;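 note: slope of initial-normalized fluorescence between seconds 10 and 20 after thallium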
HEK counter2 – parental HEK flux effect, counter-screen 2 | shares compounds with Cl transport mod | HEK293 parental, thallium flux FluoZin-2 fluorescence slope | thallium flux slope at 10 µM | actives 33% (n = 3,700) | AID 1718;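 active = thallium flux slope above the same plate's solvent-control mean plus 3 SD in both duplicate wells; inconclusive = duplicate wells that disagreed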;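 note: run without ouabain in cells lacking the KCC2 cotransporter; slope of fluorescence scaled to its starting value between 10 and 20 s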
The depositor's hits bear a star; i = inactive; ? = inconclusive; . = not tested or not shown. Compounds with a hit are over-represented: about 4.1% of the library has one in this group of screens.

SMILES | KCNK9 inh | Cl transport mod | KCNK3 block | hERG protect | KCNQ1 block | KCNQ1 pot | KCC2 sec1 | KCC2 bumet counter | KCC2 sec2 | HEK counter1 | KCC2 retest ouab | HEK counter2
CCOC(=O)COc1cc(-n2c(=S)[nH]c3ccccc3c2=O)c(Cl)cc1Cl | i | 4.3* | i | -9 | i | i | 0.0078 | 0.022* | 0.033 | 0.013* | ? | 0.016*
N#CCC(=O)N1CCCCCC1 | i | 1.3 | i | -4 | i | i | . | . | . | . | . | .
COc1cc(C(=O)Nc2nnc(C)s2)cc(OC)c1OC | i | . | i | -6 | i | i | . | . | . | . | . | .
CN(CC(=O)Nc1ccccc1C(=O)NC1CC1)Cc1ccccc1F | . | . | i | . | . | . | . | . | . | . | . | .
CN(C(=S)NC(=O)C1(C)CC1(Cl)Cl)c1ccccc1 (stereo not drawn) | i | 5.1* | i | -9 | i | i | 0.022* | 0.026* | ? | 0.02* | 0.027* | 0.02*
Cc1ccc2c(Cl)cc(Cl)c(OCC(=O)OCC(=O)Nc3ccc(C#N)cc3)c2n1 | i | 1.4 | i | 1 | i | i | . | . | . | . | . | .
COC(=O)C1=C(C)NC(C)=C(C(=O)OC)C1c1ccc(-c2cccc(Cl)c2Cl)o1 | i | 0.062 | i | -7 | i | i | . | . | . | . | . | .
C=CC[C@@H](CC(=O)N[C@H](CO)Cc1ccccc1)C(=O)N[C@H](COC(=O)[C@@H](CC=C)Cc1ccc(F)cc1)Cc1c[nH]c2ccccc12 | . | . | i | . | . | . | . | . | . | . | . | .
Cc1nc(C(=O)NNC(=O)c2ccc(Cl)cc2)cs1 | i | 9.9* | i | -11 | i | i | ? | 0.025* | 0.035 | 0.012* | 0.029 | ?
Cc1cc(C)c2cc(C(c3nnnn3CC3CCCO3)N3CCN4CCCC4C3)c(=O)[nH]c2c1 (stereo not drawn) | i | 0.38 | i | -6 | i | i | . | . | . | . | . | .
CCOC(=O)C1CCCN(C(=O)C2CCN(S(=O)(=O)c3cnc[nH]3)CC2)C1 (stereo not drawn) | i | 0.35 | i | -4 | i | i | . | . | . | . | . | .
CC1CCCN(C(=O)CCCn2c(=S)[nH]c3ccccc3c2=O)C1 (stereo not drawn) | i | 3.2* | i | -11 | i | i | 0.007 | 0.0099* | 0.032 | 0.0099* | ? | 0.012*
CCOC(=O)c1cc(S(=O)(=O)N2CCN(C(=O)OCC)CC2)cn1C | i | . | i | -7 | i | i | . | . | . | . | . | .
O=c1c2ccccc2[nH]c(=S)n1Cc1cccs1 | i | 26* | i | -3 | i | i | ? | 0.048* | 0.029 | 0.017* | 0.041* | 0.012*
Cc1ccc(C(=O)Nc2cccc(-c3ccc(N4CCOCC4)nn3)c2)cc1[N+](=O)[O-] | i | . | i | -6 | i | i | . | . | . | . | . | .
Oc1ccc(N=C/C=C/c2cccc(Br)c2)cc1-c1nc2ccccc2s1 | i | -0.45 | i | 1 | i | i | . | . | . | . | . | .
COc1ccccc1NC(=O)c1ccc(NC(=O)CN2C(=O)CN(C)C2=O)cc1 | i | -0.025 | i | -8 | i | i | . | . | . | . | . | .
COc1cc(NC(=O)COC(=O)CC(C)(C)C)c(C)cc1[N+](=O)[O-] | i | 0.18 | i | -7 | i | i | . | . | . | . | . | .
COc1ccc(C2C(C(N)=O)=C(C)Nc3nc(-c4ccccc4)nn32)cc1OC (stereo not drawn) | i | 5.5* | i | -8 | i | i | 0.0069 | ? | 0.029 | 0.0082 | 0.019 | ?
OCCN1CCN(c2ncnc3scc(-c4ccc(F)cc4)c23)CC1 | i | . | i | -6 | i | i | . | . | . | . | . | .
Cc1cc(=O)oc2cc(NC(=O)c3cc(F)ccc3F)ccc12 | . | . | i | . | . | . | . | . | . | . | . | .
Cc1ccc(C(=O)Nc2nc3ccccc3c(=O)s2)cc1 | i | 41* | i | 23* | i | 35* | 0.027* | 0.14* | 0.054* | 0.079* | 0.11* | 0.029*
O=C(NC(=S)NCCc1ccccc1)c1ccco1 | i | . | i | -3 | i | i | . | . | . | . | . | .
CC/C(Cc1ccccc1)=N\NC(=O)c1cc([N+](=O)[O-])cc([N+](=O)[O-])c1 | i | 33* | i | -3 | i | i | 0.018* | 0.067* | ? | 0.033* | 0.045* | 0.018*
O=C(NC(=S)Nc1ccccc1N1CCCC1)c1cccs1 | i | 79* | i | 3 | i | 17* | 0.029* | 0.14* | ? | ? | 0.087* | 0.037*
O=S(=O)(/N=C(/Nc1nccs1)c1ccc(F)cc1)c1ccccc1 | . | . | i | . | . | . | . | . | . | . | . | .
O=C(CSc1ncnc2c1oc1ccccc12)N1CCCc2ccccc21 | i | . | i | -4 | i | i | 0.0065 | 0.0053 | 0.029 | 0.0056 | 0.016* | 0.0098
S=C(N/N=C/c1cccs1)NC1CC2CCC1C2 (stereo not drawn) | i | 19* | i | -2 | i | i | 0.017* | 0.066* | 0.038 | 0.027* | ? | 0.016*
Cc1c(Cc2ccccc2)c(=O)oc2cc(OCc3ccc(C(=O)O)cc3)ccc12 | i | -4.2* | i | 2 | i | i | 0.0081 | 0.0056 | 0.035 | 0.0063* | ? | 0.011
